# Assay results from ChEMBL document CHEMBL1154616, “Synthesis and antitumor activity studies of some new fused 1,2,4-triazole derivatives carrying 2,4-dichloro-5-fluorophenyl moiety” (Eur J Med Chem, 2009).
# Tests used:
# Assay type in all cases: functional
# [1] = test system: NCI-H460; assay: Anticancer activity against human NCI-H460 cells assessed as cell growth at 100 uM after 48 hrs by sulforhodamine B assay relative to control; settings: NCI-H460, 48 h, read-out: Activity
# Outline: (§1)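 Three-cell-line prescreen (NCI-H460 lung, MCF7 breast, SF 268 CNS), each preincubated on microtiter plates. The agent is added at a single concentration and cultures are incubated 48 h. Growth is read by sulphorhodamine B protein staining and reported as percent growth of treated versus untreated control cells; negative values indicate cell kill.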
# [2] = test system: MCF7; assay: Anticancer activity against human MCF7 cells assessed as cell growth at 100 uM after 48 hrs by sulforhodamine B assay relative to control; settings: MCF7, 48 h, read-out: Activity; outline: as §1
# [3] = test system: SF-268; assay: Anticancer activity against human SF268 cells assessed as cell growth at 100 uM after 48 hrs by sulforhodamine B assay relative to control; settings: SF-268, 48 h, read-out: Activity; outline: as §1
# [4] = test system: CCRF-CEM; assay: Anticancer activity against human CCRF-CEM cells after 48 hrs by sulforhodamine B assay
# Outline: (§2)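 Full 60-cell-line panel, compounds tested over a five-log dose range. Cells are preincubated on microtiter plates, the agent is added, and cultures run 48 h. The end point is sulphorhodamine B protein staining. GI50 is taken as the concentration giving 50% growth inhibition relative to untreated control cells.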
# [5] = test system: HL-60(TB); assay: Anticancer activity against human HL-60(TB) cells after 48 hrs by sulforhodamine B assay; settings: HL-60, 48 h
# Outline: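 Run within the full 60-cell-line panel across a five-log dose range. GI50 was taken as the concentration causing 50% growth inhibition relative to untreated control cells.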
# [6] = test system: K562; assay: Anticancer activity against human K562 cells after 48 hrs by sulforhodamine B assay; settings: K562, 48 h; outline: as §2
# [7] = test system: MOLT-4; assay: Anticancer activity against human MOLT4 cells after 48 hrs by sulforhodamine B assay; settings: MOLT-4, 48 h; outline: as §2
# [8] = Anticancer activity against human […] cells after 48 hrs by sulforhodamine B assay; outline: as §2
# [9] = test system: SR; assay: Anticancer activity against human SR cells after 48 hrs by sulforhodamine B assay
# Outline: (§3)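 Cells from the 60-line full panel are preincubated on microtiter plates, then treated across a five-log dose range for 48 h. Growth is read with the protein-binding dye sulforhodamine B. GI50 is the concentration giving 50% growth inhibition relative to untreated control cells.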
# [10] = test system: A549; assay: Anticancer activity against human A549 cells after 48 hrs by sulforhodamine B assay; settings: A549, 48 h; outline: as §2
# [11] = test system: EKVX; assay: Anticancer activity against human EKVX cells after 48 hrs by sulforhodamine B assay; outline: as §2
# [12] = test system: HOP-62; assay: Anticancer activity against human HOP62 cells after 48 hrs by sulforhodamine B assay; settings: HOP-62, 48 h; outline: as §2
# [13] = test system: HOP-92; assay: Anticancer activity against human HOP92 cells after 48 hrs by sulforhodamine B assay; settings: HOP-92, 48 h; outline: as §2
# [14] = test system: NCI-H226; assay: Anticancer activity against human NCI-H226 cells after 48 hrs by sulforhodamine B assay; settings: NCI-H226, 48 h; outline: as §2
# [15] = test system: NCI-H23; assay: Anticancer activity against human NCI-H23 cells after 48 hrs by sulforhodamine B assay; settings: NCI-H23, 48 h; outline: as §2
# [16] = test system: NCI-H322M; assay: Anticancer activity against human NCI-H322M cells after 48 hrs by sulforhodamine B assay; outline: as §2
# [17] = test system: NCI-H460; assay: Anticancer activity against human NCI-H460 cells after 48 hrs by sulforhodamine B assay; settings: NCI-H460, 48 h; outline: as §2
# [18] = test system: NCI-H522; assay: Anticancer activity against human NCI-H522 cells after 48 hrs by sulforhodamine B assay; settings: NCI-H522, 48 h; outline: as §2
# [19] = test system: COLO 205; assay: Anticancer activity against human COLO205 cells after 48 hrs by sulforhodamine B assay; settings: COLO 205, 48 h; outline: as §2
# [20] = test system: HCC 2998; assay: Anticancer activity against human HCC2998 cells after 48 hrs by sulforhodamine B assay; settings: HCC 2998, 48 h; outline: as §2
# [21] = test system: HCT-116; assay: Anticancer activity against human HCT116 cells after 48 hrs by sulforhodamine B assay; settings: HCT-116, 48 h; outline: as §2
# [22] = test system: HCT-15; assay: Anticancer activity against human HCT15 cells after 48 hrs by sulforhodamine B assay; settings: HCT-15, 48 h; outline: as §2
# [23] = test system: HT-29; assay: Anticancer activity against human HT-29 cells after 48 hrs by sulforhodamine B assay; settings: HT-29, 48 h; outline: as §2
# [24] = test system: KM12; assay: Anticancer activity against human KM12 cells after 48 hrs by sulforhodamine B assay; settings: KM12, 48 h; outline: as §2
# [25] = test system: SW-620; assay: Anticancer activity against human SW620 cells after 48 hrs by sulforhodamine B assay; settings: SW-620, 48 h; outline: as §3
# [26] = test system: SF-268; assay: Anticancer activity against human SF268 cells after 48 hrs by sulforhodamine B assay; settings: SF-268, 48 h; outline: as §2
# [27] = test system: SF-295; assay: Anticancer activity against human SF295 cells after 48 hrs by sulforhodamine B assay; settings: SF-295, 48 h; outline: as §2
# [28] = test system: SF-539; assay: Anticancer activity against human SF539 cells after 48 hrs by sulforhodamine B assay; settings: SF-539, 48 h; outline: as §2
# [29] = test system: SNB-19; assay: Anticancer activity against human SNB19 cells after 48 hrs by sulforhodamine B assay; settings: SNB-19, 48 h; outline: as §2
# [30] = test system: SNB-75; assay: Anticancer activity against human SNB75 cells after 48 hrs by sulforhodamine B assay; settings: SNB-75, 48 h; outline: as §3
# [31] = test system: U-251; assay: Anticancer activity against human U251 cells after 48 hrs by sulforhodamine B assay; settings: U-251, 48 h; outline: as §3
# [32] = test system: LOX IMVI; assay: Anticancer activity against human LOXIMVI cells after 48 hrs by sulforhodamine B assay; outline: as §2
# [33] = test system: Malme-3M; assay: Anticancer activity against human MALME-3M cells after 48 hrs by sulforhodamine B assay; outline: as §2
# [34] = test system: M14; assay: Anticancer activity against human M14 cells after 48 hrs by sulforhodamine B assay; settings: M14, 48 h; outline: as §2
# [35] = test system: SK-MEL-28; assay: Anticancer activity against human SK-MEL-28 cells after 48 hrs by sulforhodamine B assay; settings: SK-MEL-28, 48 h; outline: as §2
# [36] = test system: UACC-62; assay: Anticancer activity against human UACC62 cells after 48 hrs by sulforhodamine B assay; settings: UACC-62, 48 h; outline: as §3
# [37] = test system: UACC-257; assay: Anticancer activity against human UACC257 cells after 48 hrs by sulforhodamine B assay; settings: UACC-257, 48 h; outline: as §3
# [38] = test system: IGROV-1; assay: Anticancer activity against human IGROV1 cells after 48 hrs by sulforhodamine B assay; settings: IGROV-1, 48 h; outline: as §2
# [39] = test system: OVCAR-3; assay: Anticancer activity against human OVCAR-3 cells after 48 hrs by sulforhodamine B assay; settings: OVCAR-3, 48 h; outline: as §2
# [40] = test system: OVCAR-4; assay: Anticancer activity against human OVCAR4 cells after 48 hrs by sulforhodamine B assay; settings: OVCAR-4, 48 h; outline: as §2
# [41] = test system: OVCAR-5; assay: Anticancer activity against human OVCAR5 cells after 48 hrs by sulforhodamine B assay; settings: OVCAR-5, 48 h; outline: as §2
# [42] = test system: OVCAR-8; assay: Anticancer activity against human OVCAR8 cells after 48 hrs by sulforhodamine B assay; settings: OVCAR-8, 48 h; outline: as §2
# [43] = test system: SK-OV-3; assay: Anticancer activity against human SKOV3 cells after 48 hrs by sulforhodamine B assay; settings: SK-OV-3, 48 h; outline: as §2
# [44] = test system: 786-0; assay: Anticancer activity against human 786-0 cells after 48 hrs by sulforhodamine B assay; settings: 786-0, 48 h; outline: as §2
# [45] = test system: ACHN; assay: Anticancer activity against human ACHN cells after 48 hrs by sulforhodamine B assay; outline: as §2
# [46] = test system: CAKI-1; assay: Anticancer activity against human Caki1 cells after 48 hrs by sulforhodamine B assay; settings: CAKI-1, 48 h; outline: as §2
# [47] = test system: RXF 393; assay: Anticancer activity against human RXF393 cells after 48 hrs by sulforhodamine B assay; settings: RXF 393, 48 h; outline: as §2
# [48] = test system: SN12C; assay: Anticancer activity against human SN12C cells after 48 hrs by sulforhodamine B assay; outline: as §2
# [49] = test system: TK-10; assay: Anticancer activity against human TK10 cells after 48 hrs by sulforhodamine B assay; settings: TK-10, 48 h; outline: as §3
# [50] = test system: UO-31; assay: Anticancer activity against human UO31 cells after 48 hrs by sulforhodamine B assay; settings: UO-31, 48 h; outline: as §3
# [51] = test system: PC-3; assay: Anticancer activity against human PC3 cells after 48 hrs by sulforhodamine B assay; settings: PC-3, 48 h; outline: as §2
# [52] = test system: DU-145; assay: Anticancer activity against human DU145 cells after 48 hrs by sulforhodamine B assay; settings: DU-145, 48 h; outline: as §2
# [53] = test system: MCF7; assay: Anticancer activity against human MCF7 cells after 48 hrs by sulforhodamine B assay; settings: MCF7, 48 h; outline: as §2
# [54] = test system: NCI/ADR-RES; assay: Anticancer activity against human NCI/ADR-RES cells after 48 hrs by sulforhodamine B assay; outline: as §2
# [55] = test system: MDA-MB-231; assay: Anticancer activity against human MDA-MB-231 cells after 48 hrs by sulforhodamine B assay; settings: MDA-MB-231, 48 h; outline: as §2
# [56] = Anticancer activity against human Hs 578T cells after 48 hrs by sulforhodamine B assay; outline: as §2
# [57] = test system: MDA-MB-435; assay: Anticancer activity against human MDA-MB-435 cells after 48 hrs by sulforhodamine B assay; settings: MDA-MB-435, 48 h; outline: as §2
# [58] = test system: T47D; assay: Anticancer activity against human T47D cells after 48 hrs by sulforhodamine B assay; outline: as §3
smiles,measurement,setting,value
Fc1cc(-c2nnc3n2N=C(c2ccc(Cl)cc2Cl)CS3)c(Cl)cc1Cl,growth at 100 µM,[1],32%
same,growth at 100 µM,[2],69%
same,growth at 100 µM,[3],76%
same,GI50,[4],27.6 µM
same,GI50,[5],> 100 µM
same,GI50,[6],47.5 µM
same,GI50,[7],75.1 µM
same,GI50,[8],25.3 µM
same,GI50,[9],> 100 µM
same,GI50,[10],58 µM
same,GI50,[11],58.5 µM
same,GI50,[12],44.2 µM
same,GI50,[13],54.2 µM
same,GI50,[14],36.5 µM
same,GI50,[15],82.5 µM
same,GI50,[16],76.4 µM
same,GI50,[17],37.3 µM
same,GI50,[18],50.8 µM
same,GI50,[19],32.9 µM
same,GI50,[20],35 µM
same,GI50,[21],25.4 µM
same,GI50,[22],38.3 µM
same,GI50,[23],40.5 µM
same,GI50,[24],41.9 µM
same,GI50,[25],36.8 µM
same,GI50,[26],36.6 µM
same,GI50,[27],36.4 µM
same,GI50,[28],39.2 µM
same,GI50,[29],25.4 µM
same,GI50,[30],> 100 µM
same,GI50,[31],56.2 µM
same,GI50,[32],34.3 µM
same,GI50,[33],26.6 µM
same,GI50,[34],37.5 µM
same,GI50,[35],40.2 µM
same,GI50,[36],24.9 µM
same,GI50,[37],86 µM
same,GI50,[38],50.4 µM
same,GI50,[39],22.8 µM
same,GI50,[40],> 100 µM
same,GI50,[41],> 100 µM
same,GI50,[42],57.3 µM
same,GI50,[43],48 µM
same,GI50,[44],47.1 µM
same,GI50,[45],66.6 µM
same,GI50,[46],35.9 µM
same,GI50,[47],51 µM
same,GI50,[48],56.4 µM
same,GI50,[49],77.3 µM
same,GI50,[50],60.2 µM
same,GI50,[51],39.2 µM
same,GI50,[52],49.5 µM
same,GI50,[53],31.3 µM
same,GI50,[54],30.8 µM
same,GI50,[55],33.7 µM
same,GI50,[56],33.6 µM
same,GI50,[57],24.4 µM
same,GI50,[58],17.7 µM
